The nature of test [1]: Inhibition of hedgehog signaling pathway-mediated PTCH mRNA expression in mouse ASZ001 cells up to 10 uM after 24 hrs by RT-PCR analysis. Format: cell-based.
In test [2] the target is Protein smoothened (Homo sapiens) (UniProt Q99835). The experiment in a line: Displacement of BODIPY-cyclopamine from full length human SMO receptor overexpressed in HEK293T cells up to 10 uM after 4 hrs by flow cytometric analysis. Format: cell-based. The conditions noted are these: HEK-293T. The method in brief: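 HEK293T cells transfected overnight with Myc-tagged full-length human Smo plasmid, split, then 2 days post-transfection incubated in DMEM/10% FBS with BODIPY-cyclopamine (5 nM) and test compound at 37 °C for 4 h. Cells trypsinized and resuspended in PBS. Bound BODIPY-cyclopamine read by flow cytometry. Transfection checked by anti-Myc staining. Representative experiment in triplicate.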
Sequence of Protein smoothened (Homo sapiens) (Q99835 whole entry): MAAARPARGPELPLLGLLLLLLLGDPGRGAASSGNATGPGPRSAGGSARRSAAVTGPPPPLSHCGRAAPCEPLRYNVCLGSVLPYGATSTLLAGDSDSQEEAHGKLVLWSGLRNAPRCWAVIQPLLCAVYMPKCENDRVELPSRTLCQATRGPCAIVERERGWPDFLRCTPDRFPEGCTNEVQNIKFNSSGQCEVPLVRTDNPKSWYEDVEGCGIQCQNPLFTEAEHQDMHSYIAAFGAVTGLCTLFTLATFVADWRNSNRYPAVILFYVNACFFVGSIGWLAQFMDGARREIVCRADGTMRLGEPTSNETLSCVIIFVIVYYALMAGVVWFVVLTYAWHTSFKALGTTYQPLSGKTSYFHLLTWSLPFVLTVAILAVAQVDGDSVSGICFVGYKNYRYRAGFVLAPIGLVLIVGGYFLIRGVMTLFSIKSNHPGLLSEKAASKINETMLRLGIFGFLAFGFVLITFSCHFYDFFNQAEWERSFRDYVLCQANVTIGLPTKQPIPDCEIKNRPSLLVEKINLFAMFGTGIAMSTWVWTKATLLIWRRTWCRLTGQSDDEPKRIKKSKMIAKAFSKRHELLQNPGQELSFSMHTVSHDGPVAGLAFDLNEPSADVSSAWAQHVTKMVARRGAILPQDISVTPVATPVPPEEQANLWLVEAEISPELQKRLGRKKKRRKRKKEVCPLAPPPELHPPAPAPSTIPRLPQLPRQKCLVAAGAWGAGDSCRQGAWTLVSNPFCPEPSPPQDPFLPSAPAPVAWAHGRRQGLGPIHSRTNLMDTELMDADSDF
(In flow cytometry, cells or beads pass a laser one at a time.)

Test [3] can be described thus: Inhibition of hedgehog signaling pathway-mediated PTCH mRNA expression in mouse C3H10T1/2 cells after 24 hrs by RT-PCR analysis. Format: cell-based. The conditions noted are these: C3H 10T1/2, 24 h. A digest of the protocol: (§1)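 OHC-stimulated C3H10T1/2 cells (20α- and 22(S)-hydroxycholesterol, 5 μM each) given analogue at a range of concentrations. Gli1 and Ptch mRNA quantified by qPCR. IC50 given as mean ± SEM of at least two experiments run in triplicate.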

Test [4] in a line: Inhibition of hedgehog signaling pathway in non-targeting siRNA treated mouse C3H10T1/2 cells assessed as downregulation of GLI1 expression at 5 uM after 24 hrs by qPCR analysis. The class given is cell-based. The conditions noted are these: C3H 10T1/2. A digest of the protocol: (§2)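 C3H10T1/2 cells transfected 24 h after seeding with mouse VDR-specific or nontargeting siRNA plus Lipofectamine 2000 in medium with 0.5% FBS for 6 h, then complete medium overnight. Treated 24 h post-transfection (5 μM; calcitriol 0.5 μM). RNA and cDNA prepared 24 h later (48 h post-transfection), then qPCR of VDR, Gli1 and Cyp24A1. Representative experiment in triplicate.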
Background: Real-time PCR tracks product formation cycle by cycle.

The target of test [5] is T1, Vitamin D3 receptor (Mus musculus) (UniProt P48281).
T1 sequence (whole entry): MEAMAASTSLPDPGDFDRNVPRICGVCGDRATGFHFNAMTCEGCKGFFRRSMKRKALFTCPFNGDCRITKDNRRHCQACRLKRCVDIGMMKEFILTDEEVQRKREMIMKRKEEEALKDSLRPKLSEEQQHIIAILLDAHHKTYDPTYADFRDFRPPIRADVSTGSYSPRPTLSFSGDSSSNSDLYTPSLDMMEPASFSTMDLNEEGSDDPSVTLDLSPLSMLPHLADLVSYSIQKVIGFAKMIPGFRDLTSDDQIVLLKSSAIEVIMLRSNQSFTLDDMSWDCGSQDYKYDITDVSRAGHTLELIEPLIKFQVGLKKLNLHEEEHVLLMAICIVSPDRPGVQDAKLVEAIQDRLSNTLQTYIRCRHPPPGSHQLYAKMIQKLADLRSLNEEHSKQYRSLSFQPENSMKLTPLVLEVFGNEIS
The experiment in a line: Activation of VDR in mouse ASZ001 cells assessed as upregulation of CYP24A1 mRNA expression at 5 uM after 24 hrs by RT-PCR analysis relative to DMSO-treated control. Format: cell-based. A digest of the protocol:
(§3)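 Cyp24A1 mRNA read by qPCR after 24 h exposure at 5 μM. Up-regulation normalized to DMSO control, set to 1.0.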

Test [6] is described as follows: Inhibition of hedgehog signaling pathway-mediated PTCH mRNA expression in human DaOY cells after 24 hrs by RT-PCR analysis. The class given is cell-based. A digest of the protocol: (§4)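 ASZ001 (murine BCC) or DAOY (human medulloblastoma) cells given analogue at a range of concentrations. Gli1 and Ptch mRNA quantified by qPCR. IC50 given as mean ± SEM of at least two experiments in triplicate.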

A short description of test [7]: Inhibition of hedgehog signaling pathway-mediated GLI1 mRNA expression in mouse ASZ001 cells after 24 hrs by RT-PCR analysis. The note with it: ASZ001, 24 h. Format: cell-based. The method in brief: as §4
Test [8] can be described thus: Activation of hedgehog signaling pathway in VDR-knockdown mouse C3H10T1/2 cells assessed as effect on VDR expression at 5 uM after 24 hrs by qPCR analysis. The class given is cell-based. The note with it: C3H 10T1/2. The method in brief: as §2
The target in test [9] is T1, Vitamin D3 receptor (Mus musculus). The experiment in a line: Activation of VDR in mouse C3H10T1/2 cells assessed as upregulation of CYP24A1 mRNA expression at 5 uM after 24 hrs by RT-PCR analysis relative to DMSO-treated control. Format: cell-based. The conditions noted are these: C3H 10T1/2. The method in brief:
as §3

The nature of test [10]: Inhibition of hedgehog signaling pathway in VDR-knockdown mouse C3H10T1/2 cells assessed as effect on VDR expression at 5 uM after 24 hrs by qPCR analysis. The conditions noted are these: C3H 10T1/2. Format: cell-based. The method in brief: as §2
Test [11] in a line: Inhibition of hedgehog signaling pathway-mediated GLI1 mRNA expression in human DaOY cells after 24 hrs by RT-PCR analysis. Format: cell-based. A digest of the protocol:
as §4

A short description of test [12]: Activation of hedgehog signaling pathway in non-targeting siRNA treated mouse C3H10T1/2 cells assessed as effect on VDR expression at 5 uM after 24 hrs by qPCR analysis. The class given is cell-based. The conditions noted are these: C3H 10T1/2. A digest of the protocol: as §2
Test [13] in a line: Inhibition of hedgehog signaling pathway in VDR-knockdown mouse C3H10T1/2 cells assessed as downregulation of GLI1 expression at 5 uM after 24 hrs by qPCR analysis. Format: cell-based. The note with it: C3H 10T1/2. A digest of the protocol: as §2
The subject of test [14] is C3H 10T1/2. Nature of the test: Effect on CYP24A1 RNA level in non-targeting siRNA treated mouse C3H10T1/2 cells at 5 uM after 24 hrs by qPCR analysis. The class given is functional, cell-based. The method in brief:
as §2

Test [15] in a line: Inhibition of hedgehog signaling pathway-mediated GLI1 mRNA expression in mouse C3H10T1/2 cells after 24 hrs by RT-PCR analysis in presence of GDC-0449. The class given is cell-based. The conditions noted are these: C3H 10T1/2.
Test [16] in a line: Inhibition of hedgehog signaling pathway-mediated GLI1 mRNA expression in mouse C3H10T1/2 cells after 24 hrs by RT-PCR analysis. Format: cell-based. The conditions noted are these: for inhibition: C3H 10T1/2; for IC50: C3H 10T1/2, 24 h. The method in brief:
as §1

For test [17], the target named is T2, Vitamin D3 receptor (Homo sapiens) (UniProt P11473).
T2 sequence (whole entry): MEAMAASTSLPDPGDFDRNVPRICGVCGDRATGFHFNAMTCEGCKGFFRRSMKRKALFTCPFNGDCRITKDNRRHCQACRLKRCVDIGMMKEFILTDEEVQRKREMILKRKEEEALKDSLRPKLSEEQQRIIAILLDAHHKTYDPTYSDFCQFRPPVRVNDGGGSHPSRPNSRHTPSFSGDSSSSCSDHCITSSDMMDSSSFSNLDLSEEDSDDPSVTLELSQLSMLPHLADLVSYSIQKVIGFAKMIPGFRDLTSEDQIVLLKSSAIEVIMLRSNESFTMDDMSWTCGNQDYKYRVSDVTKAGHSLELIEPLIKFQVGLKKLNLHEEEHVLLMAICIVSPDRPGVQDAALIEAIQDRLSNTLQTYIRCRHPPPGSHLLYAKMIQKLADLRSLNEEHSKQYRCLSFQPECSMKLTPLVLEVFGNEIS
Nature of the test: Activation of VDR in human DaOY cells assessed as upregulation of CYP24A1 mRNA expression at 5 uM after 24 hrs by RT-PCR analysis relative to DMSO-treated control. Format: cell-based. A digest of the protocol: as §3

A short description of test [18]: Inhibition of hedgehog signaling pathway-mediated GLI1 mRNA expression in mouse C3H10T1/2 cells assessed as residual activity at 5 uM after 24 hrs by RT-PCR analysis relative to 20alpha-hydroxycholesterol/22(S)-hydroxycholesterol. Format: cell-based. The note with it: C3H 10T1/2. A digest of the protocol:
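C3H10T1/2 cells co-treated with analogue and the oxysterol Hh activators 20α-hydroxycholesterol plus 22(S)-hydroxycholesterol (5 μM each) for 24 h. Gli1 mRNA measured by qPCR as % of OHC-only control (100%). Analogue at 5 μM, or at 0.5 μM where stated.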

Test [19] has as its target Protein smoothened (Homo sapiens) (UniProt Q99835). Nature of the test: Displacement of BODIPY-cyclopamine from full length human SMO receptor overexpressed in HEK293T cell membranes up to 10 uM after 5 hrs by fluorescence polarization assay. The note with it: HEK-293T. The method in brief: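 Membranes from HEK293T cells transfected with full-length human Smo, collected 24 h post-transfection. Cells lysed in hypotonic buffer (50 mM Tris-HCl, 1 mM EDTA, pH 7.5, protease inhibitors) by syringe passage. Membranes pelleted at 20000g after a 500g spin. Membranes (10 μg/well) incubated with BODIPY-cyclopamine (5 nM) and compound at 30 °C for 5 h. Fluorescence polarization at ex 485/em 528. Triplicate.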
On the technique in general: In fluorescence polarisation assays a small probe gives low polarisation when free and higher when bound to something large.

Test [20] in a line: Inhibition of hedgehog signaling pathway in non-targeting siRNA treated mouse C3H10T1/2 cells assessed as effect on VDR expression at 5 uM after 24 hrs by qPCR analysis. Format: cell-based. The conditions noted are these: C3H 10T1/2. A digest of the protocol:
as §2

Test [21] concerns C3H 10T1/2. The experiment in a line: Effect on CYP24A1 RNA level in VDR-knockdown mouse C3H10T1/2 cells at 5 uM after 24 hrs by qPCR analysis. Format: functional, cell-based.
Test [22] is described as follows: Activation of hedgehog signaling pathway in VDR-knockdown mouse C3H10T1/2 cells assessed as effect on VDR expression at 0.5 uM after 24 hrs by qPCR analysis. The class given is cell-based. The conditions noted are these: C3H 10T1/2.
Test [23] in a line: Activation of hedgehog signaling pathway in non-targeting siRNA treated mouse C3H10T1/2 cells assessed as effect on VDR expression at 0.5 uM after 24 hrs by qPCR analysis. Format: cell-based. The note with it: C3H 10T1/2.
Test [24] is described as follows: Inhibition of hedgehog signaling pathway in non-targeting siRNA treated mouse C3H10T1/2 cells assessed as effect on VDR expression at 0.5 uM after 24 hrs by qPCR analysis. The conditions noted are these: C3H 10T1/2. The class given is cell-based.
A short description of test [25]: Inhibition of hedgehog signaling pathway in VDR-knockdown mouse C3H10T1/2 cells assessed as effect on VDR expression at 0.5 uM after 24 hrs by qPCR analysis. Format: cell-based. The note with it: C3H 10T1/2.
Test [26] has as its system C3H 10T1/2. Nature of the test: Effect on CYP24A1 RNA level in non-targeting siRNA treated mouse C3H10T1/2 cells at 0.5 uM after 24 hrs by qPCR analysis. The class given is functional, cell-based.

Calls of active or inactive are those of the source. No cut-off for these calls is given here.

Turning to `C=C1CC[C@H](O)C/C1=C/C=C1\CCC[C@]2(C)[C@@H]([C@H](C)CCCC(C)C)CC[C@@H]12` [CHOLECALCIFEROL], the inhibition result in test [1], in test [2], in test [13] and in [19] was “inactive” each time. Moreover, the IC50 (usually the concentration needed to halve the response being measured) is 2.9 µM in test [3]; > 10 µM in test [6]; 2.1 µM in test [7]; > 10 µM in [11]; 4.1 µM in test [16]. The inhibition entry in test [4], in test [10], in [15] and in [20] was “Active” in each case. Moreover, the fold change (FC) in test [5] amounted to 764; in test [9] it was 8340; in [17], 149. Besides, the result in [8], in test [12] and in test [14] was Active. Besides, the inhibition entry in test [16] was “Dose-dependent effect”. The Activity in test [18] worked out at 35.7%.

Take `CC(C)CCC[C@@H](C)[C@H]1CC[C@H]2[C@@H](OC(=O)c3cccc(O)c3)CCC[C@]12C`: the inhibition entry in test [2], in test [10], in test [19] and in test [20] was “inactive” each time. Also, the IC50 in test [3] worked out at 1.1 µM; in [6], 3.6 µM; in [7] it was 5.2 µM; in test [11], 3.7 µM; in test [16] it was 0.74 µM. Moreover, the fold change (FC) was found to be 1.9 in test [5], 22.2 in test [9] and 1.9 in test [17]. The outcome in test [8], in [12] and in [21] was inactive. In addition, the result in test [14] was Active. Also, in [15], the inhibition result is “Active”. The inhibition entry in test [16] is “Dose-dependent effect”. For the same compound, the Activity in [18] came out at 1.9%.

As to `C=C1/C(=C\C=C2/CCC[C@]3(C)[C@@H]([C@H](C)CCCC(C)(C)O)CC[C@@H]23)C[C@@H](O)C[C@@H]1O`, the outcome in test [22], in test [23] and in test [26] was Active. Also, the inhibition entry in test [24] and in [25] was “Active” in each case.

For the origin of these results see ChEMBL document CHEMBL3259768, “Structure-activity relationships for vitamin D3-based aromatic a-ring analogues as hedgehog pathway inhibitors” (J Med Chem, 2014).
